Measured values collected from several papers.
Protocols differ between the studies behind these lines.

With `Cc1ccc(-c2nc3ccccc3o2)cc1NC(=O)c1cc([N+](=O)[O-])c(N2CCNCC2)cc1Cl` the scaled CLint was 12 mL/min/kg (metabolic stability; CD-1 mouse, liver microsomes; 1 µM, 1 h, pH 7.4).
`CC(=O)Nc1nnc(N2CCN([C@@H](C)c3ccc4c(c3)OCO4)CC2)s1` gave a fraction unbound of 0.068 (monkey, plasma; 1 µM).
The Vd/F of `CNCc1cc(-c2ccccc2F)n(S(=O)(=O)c2cccnc2)c1` is reported as 32.2 L/kg (Sprague-Dawley rat, plasma; oral, 10 mg/kg).
The scaled CLint of `Cc1cc(Cl)c(Cl)cc1NC(=O)c1ccc(N2CCNCC2)nc1` is reported as 47 mL/min/kg (metabolic stability; CD-1 mouse, liver microsomes; 1 µM, 1 h, pH 7.4).
With `c1ccc(-c2nc(NCc3nc4ccccc4o3)c3ccccc3n2)nc1` the microsomal CLint was 119 µL/min/mg (metabolic stability; mouse, liver microsomes).
With `Oc1c(Br)cc(Cl)c2cccnc12` the Vd/F was 15.1 L/kg (Sprague-Dawley rat, plasma; subcutaneous, 10 mg/kg).
`O=C(O)C1CCN(c2nc(-c3ccccn3)nc3ccccc23)C1` (stereo not shown) has a microsomal CLint of under 1 µL/min/mg (metabolic stability; mouse, liver microsomes).
For `O=C(CCCCCCC(=O)Nc1ccccc1)NO`, the Cmax was 39 ng/mL (cat, serum; oral, 250 mg/m², single dose).
`c1ccc(-c2nc(N3CCc4cccnc4C3)c3ccccc3n2)nc1` has a microsomal CLint of 520 µL/min/mg (metabolic stability; mouse, liver microsomes).
The Vd/F of `C#Cc1cccc(Nc2ncnc3cc(OCCOC)c(OCCOC)cc23)c1` is reported as 4.3 L/kg (male Sprague-Dawley rat, plasma; oral, 12 mg/kg, single dose).
